# Compound activity: PubChem, Johns Hopkins Ion Channel Center
# TRPC4 agonist = activators of mouse TRPC4 channel, primary screen, Fluo4 calcium, HEK293 TRPC4beta/mu-opioid cells; Fluo4 calcium fluorescence; stronger effect = higher value; B-score at 10 µM; Short transient receptor potential channel 4 (Mus musculus), Q9QUQ5; actives 0.49% (n = 310,000);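 active means B-score above 5 SD of library B-scores, and initial fluorescence ratio not above library mean plus 5 SD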;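 further: positive B-score marks a calcium rise read as TRPC4 activation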
#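 Assay system – TRPC4beta and mu-opioid receptor HEK293 stable cells · Measured by – Fluo4 fluorescence, kinetic · Schedule – dye loading 45 min room temperature, 110 s kinetic read · Read-out – B-scored integrated calcium fluorescence ratio · Controls – buffer and maximal DAMGO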
# TRPC4 block = inhibitors of mouse TRPC4 channel, primary screen, Fluo4 calcium, HEK293 TRPC4beta/mu-opioid cells | actives 0.39% (n = 300,000) | DAMGO-evoked Fluo4 calcium flux; stronger effect = lower value | B-score at 10 µM | AID 2247, 2010 | Short transient receptor potential channel 4 (Mus musculus), Q9QUQ5;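 active means B-score over 3 SD under the library average, no early fluorescence shift, positive overall ratio signal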
#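 material = TRPC4beta/mu-opioid receptor HEK293 cell line | probe or stimulus = sequential submaximal and maximal DAMGO stimulation | compound dosing = one concentration per compound | measured by = Fluo4 Ca2+ flux fluorescence | evaluation = integrated fluorescence ratio relative to baseline, converted to per-well B score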
# TRPC6 activator = mouse TRPC6 channel activators, primary screen, cell-based, HEK293, membrane potential dye; actives 0.13% (n = 310,000); B-score at 10 µM; Short transient receptor potential channel 6 (Mus musculus), Q61143; HEK293-TRPC6 membrane potential dye fluorescence; stronger effect = higher value;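 active means B-score of the integrated fluorescence ratio above library mean plus 3 SD, and starting fluorescence ratio within library mean plus 5 SD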;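 further: higher score means more depolarization so channel activation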
# Target sequence (Q61143 whole entry, looked up): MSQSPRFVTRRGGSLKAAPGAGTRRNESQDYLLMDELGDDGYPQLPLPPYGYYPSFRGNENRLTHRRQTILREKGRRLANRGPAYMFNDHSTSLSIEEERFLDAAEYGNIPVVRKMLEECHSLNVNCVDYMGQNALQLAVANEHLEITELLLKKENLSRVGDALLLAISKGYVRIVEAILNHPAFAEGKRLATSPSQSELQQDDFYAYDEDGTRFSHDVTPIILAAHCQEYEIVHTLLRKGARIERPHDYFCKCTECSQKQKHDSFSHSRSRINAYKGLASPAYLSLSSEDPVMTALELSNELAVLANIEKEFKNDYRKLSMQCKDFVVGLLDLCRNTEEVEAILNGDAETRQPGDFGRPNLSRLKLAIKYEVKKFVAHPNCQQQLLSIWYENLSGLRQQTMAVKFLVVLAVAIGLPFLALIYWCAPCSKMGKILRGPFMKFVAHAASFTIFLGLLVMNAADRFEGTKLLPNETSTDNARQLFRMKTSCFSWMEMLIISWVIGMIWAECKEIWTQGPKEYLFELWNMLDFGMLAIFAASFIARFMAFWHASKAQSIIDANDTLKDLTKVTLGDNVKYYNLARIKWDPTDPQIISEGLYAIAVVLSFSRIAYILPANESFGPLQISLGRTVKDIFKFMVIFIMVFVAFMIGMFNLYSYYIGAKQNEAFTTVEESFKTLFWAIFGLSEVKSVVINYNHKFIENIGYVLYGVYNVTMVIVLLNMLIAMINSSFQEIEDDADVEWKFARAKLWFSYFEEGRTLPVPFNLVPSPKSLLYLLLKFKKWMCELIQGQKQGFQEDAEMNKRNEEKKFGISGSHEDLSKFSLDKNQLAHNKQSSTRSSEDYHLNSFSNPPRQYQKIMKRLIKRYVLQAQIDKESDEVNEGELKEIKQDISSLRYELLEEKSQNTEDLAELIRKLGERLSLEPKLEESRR
# TRPC4 PAM = positive allosteric modulators of TRPC4, primary screen, cell-based, mouse TRPC4beta, HEK293 mu-opioid, Fluo-4 calcium. B-score at 10 µM. actives 0.42% (n = 310,000). Short transient receptor potential channel 4 (Mus musculus), Q9QUQ5. DAMGO EC20, Fluo-4 Ca2+ flux; stronger effect = higher value. AID 2227, 2009;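 active means B-score of calcium response area above 5 SD of library B-scores, with initial fluorescence ratio within 5 SD of library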;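 further: B-score of integrated fluorescence ratio over time as area under calcium response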
# TRPC6 inhibitor = mouse TRPC6 channel inhibitors, primary screen, cell-based, HEK293, membrane potential dye; B-score at 10 µM; AID 2553, 2010; Short transient receptor potential channel 6 (Mus musculus), Q61143; ACh-evoked depolarization; stronger effect = lower value; actives 1.1% (n = 310,000);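 active means B-score under library mean minus 3 SD, initial fluorescence not abnormally high, positive integrated signal ratio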;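 further: B-score derived from integrated fluorescence ratio over the kinetic read; more negative B-score means stronger inhibition of depolarization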
# * = called active by the depositor; i = inactive. Only some compounds are listed: those with a hit (about 2.3% of all), similar ones and a draw of the others.
SMILES,TRPC4 agonist,TRPC4 block,TRPC6 activator,TRPC4 PAM,TRPC6 inhibitor
CCOc1cc(/C=C2\C(=O)ON=C2c2ccccc2)cc(Br)c1O,i,i,17*,i,i
O=C(CN1CCCCCC1)N1c2ccccc2Sc2ccccc21,i,-7*,i,i,i
O=C(Nc1cc(Cl)cc(Cl)c1)c1cnn2cccnc12,i,i,i,i,i
COc1nc(N)c(C#N)c(-c2ccc(N(C)CCC#N)cc2)c1C#N,i,i,i,i,i
CC1CC(C)CN(CCCNC(=O)c2ccc3c(c2)NC(=O)CS3)C1 (stereo not drawn),69*,i,i,i,i
Fc1ccccc1N1CCN(C(c2ccccn2)c2nnnn2C2CCCCC2)CC1 (stereo not drawn),i,i,i,i,i
OC1(c2ccc(F)cc2)CN(c2ccccc2)C2=[N+]1CCS2 (stereo not drawn),i,-6*,i,i,i
Cn1c(NCc2ccccc2O)nc2ccccc21,i,-6*,i,i,i
COC(=O)[C@@]12CCCN1[C@H](c1ccc(-c3ccccc3)cc1)[C@H]1C(=O)N(C)C(=O)[C@H]12,i,i,i,i,i
CCN(CC)CCN1C(=O)C(=O)/C(=C(/O)c2ccc(S(=O)(=O)N3CCOCC3)cc2)C1c1ccc(Cl)cc1 (stereo not drawn),i,i,i,i,i
CCCCc1nc2ccccc2c(NC(=O)CNC(C)(C)C)c1CCC,i,i,i,i,i
CC(C)CN(C(=O)COC(=O)COc1ccc2ccccc2c1)c1c(N)n(Cc2ccccc2)c(=O)[nH]c1=O,i,i,i,16*,i
COc1cccc(OCC(=O)NC2CCCCC2)c1,i,i,i,31*,i
Cc1[nH]nc(N)c1N=Nc1ccc(Br)cc1,i,i,i,i,-5.6*
CCC(C(=O)Nc1cccc(C(=O)O)c1C)c1ccccc1 (stereo not drawn),i,i,i,i,i
O=C(c1cccc(F)c1)N1CCN(C2CCCCC2)CC1,i,i,i,i,i
Cc1ccccc1N1CC(=O)N(c2ccccc2C)CC1=O,i,i,i,i,i
CC1(C)CC(=O)C(C(C2=C(O)CC(C)(C)CC2=O)c2ccc(Cl)c([N+](=O)[O-])c2)C(=O)C1 (stereo not drawn),46*,i,i,i,i
CCCn1c(N2CCN(C)CC2)nc2c1c(=O)[nH]c(=O)n2C,i,i,i,i,i
Clc1ccc(OCCCNCc2ccccc2)c2ccccc12,56*,i,i,i,i
O=C(COc1ccc(F)cc1Br)N1CCN(c2ncccn2)CC1,i,i,i,i,i
Cc1cccc(CCN(C(=O)c2snc(C(N)=O)c2N)C(C(=O)NCC2CCCO2)c2ccc(F)cc2)c1 (stereo not drawn),i,-7*,i,i,i
Cc1ccc(CN2C3=NCCN3c3ccccc32)cc1,i,-6*,i,i,i
O=C(CCN1CCN(Cc2ccccc2)CC1)Nc1ccc(OCc2ccccc2)cc1,i,i,i,15*,i
O=C(CNCc1ccccc1)Nc1ccc(Cl)cc1,i,i,i,i,i
SMILES,TRPC4 agonist,TRPC4 block,TRPC6 activator,TRPC4 PAM,TRPC6 inhibitor
CC(C)=CCN1CCN(Cc2c[nH]c3ccccc23)CC1CCO (stereo not drawn),i,i,i,i,i
COc1ccc(N(CC(=O)N/N=C/c2ccc3c(c2)OCO3)S(=O)(=O)c2ccc(NC(C)=O)cc2)cc1,i,i,i,i,i
O=C(COc1ccc(Cl)cc1[N+](=O)[O-])NC1CCCCC1,i,i,i,85*,i
Cc1ccc(-c2cc(C(=O)Nc3nccs3)c3ccccc3n2)o1,i,-7*,i,i,i
COc1ccccc1CCNC(=O)CNC(=O)c1ccc2ccccc2c1,i,i,i,i,i
O=C(OCC(=O)N1CCCC1=O)c1cccc(S(=O)(=O)N2CCOCC2)c1,i,i,i,i,i
O=C(CCSc1nc(-c2ccco2)cc(C(F)(F)F)n1)N1CCN(c2ccccn2)CC1,i,i,i,i,-6.3*
CNCc1c(OCc2ccccc2F)ccc2ccccc12,i,i,i,i,i
CN(C)C(CNC(=O)c1ccc2nc[nH]c2c1)c1ccccc1 (stereo not drawn),142*,i,i,i,i
Cc1ccc(CN2CC(C(=O)N3CCN(S(=O)(=O)c4cccc(F)c4)CC3)CC2=O)cc1 (stereo not drawn),i,i,i,i,i
CCN(CC)CCNC(=O)c1ccc(CS(=O)(=O)c2ccccc2C)o1,i,i,i,i,i
N#Cc1c(NCCCO)nc(-c2ccccc2)c2c1CCCC2,49*,i,i,i,i
Oc1cccc(Nc2nc(NCC3CCCO3)c3ccccc3n2)c1 (stereo not drawn),i,i,i,i,i
CCOc1ccc(/C=C/C2=Cc3c(sc(NC(=O)CSc4n[nH]c(N)n4)c3C#N)C(C)(C)C2)cc1,i,i,i,17*,i
O=C(Nc1ccccc1)N1CCCC(c2nc(-c3cccs3)no2)C1 (stereo not drawn),47*,i,i,i,i
Cc1cc(=O)nc2c3ccccc3n(CC(=O)NCCCN3CCCC3=O)n12,i,i,i,i,i
